{"data": "Experimental data collected from several papers", "target": "Casein kinase II subunit alpha' (CSNK2A2, Homo sapiens, UniProt P19784)", "note": "Lines come from different studies, so protocols differ."}
{"Structure (SMILES)": "O=c1[nH]c2ccccc2n1C1CCN(Cc2ccc(-c3[nH]c4cc5ncnc5cc4nc3-c3ccccc3)cc2)CC1", "effect on": "cell-free assay", "concentration": "0.5 µM", "measurement": "remaining signal", "result": "101%"}
{"Structure (SMILES)": "COc1ncccc1-c1cnn2ccc(N3CCN(C(=O)OC(C)C)CC3)nc12", "effect on": "binding", "technique": "competition with immobilised ligand", "concentration": "1 µM", "measurement": "remaining binding", "result": "62%"}
{"Structure (SMILES)": "C#Cc1n[nH]c2c(-c3cn([C@@H](C)c4ccccc4)c(=O)[nH]c3=O)cc(F)cc12", "effect on": "enzyme activity", "action": "inhibitor", "concentration": "0.1 µM", "measurement": "inhibition", "result": "1.5%"}
{"Structure (SMILES)": "CN[C@@H]1C[C@H]2O[C@@](C)([C@@H]1OC)n1c3ccccc3c3c4c(c5c6ccccc6n2c5c31)C(=O)NC4", "effect on": "enzyme activity", "action": "inhibitor", "concentration": "0.5 µM", "measurement": "activity vs control", "result": "66.6%"}
{"Structure (SMILES)": "Cn1cncc1[C@@](O)(COc1ccc(C#N)cc1-c1ccc(OC(F)(F)F)cc1)c1ccc(C#N)cc1", "effect on": "cell-free assay", "technique": "competition with immobilised ligand", "concentration": "1 µM", "measurement": "remaining binding", "result": "100%"}
{"Structure (SMILES)": "C#Cc1n[nH]c2c(-c3cn([C@@H](C)c4ccccn4)c(=O)[nH]c3=O)cc(F)cc12", "effect on": "enzyme activity", "action": "inhibitor", "concentration": "0.1 µM", "measurement": "inhibition", "result": "3.3%"}
{"Structure (SMILES)": "Cn1cc(-c2cccc(N3CCc4c(sc5c4CC(C)(C)C5)C3=O)c2CO)cc(Nc2ccncn2)c1=O", "effect on": "enzyme activity", "action": "inhibitor", "concentration": "1 µM", "measurement": "inhibition", "result": "4%"}
{"Structure (SMILES)": "Nc1ncc(-c2nc(N3CCOCC3)nc(N3CCOCC3)n2)c(C(F)F)n1", "effect on": "binding", "technique": "competition with immobilised ligand", "concentration": "10 µM", "measurement": "remaining binding", "result": "69%"}
{"Structure (SMILES)": "Cn1cc(-c2cc(F)cc(N3CCn4c(cc5c4CCCC5)C3=O)c2CO)cc(Nc2ccc(N3CCN(C4COC4)CC3)cn2)c1=O", "effect on": "enzyme activity", "action": "inhibitor", "concentration": "0.1 µM", "measurement": "inhibition", "result": "1%"}
{"Structure (SMILES)": "Cc1nn(C)cc1-c1nc2c(N3CCN(Cc4ccc(Cl)cc4)CC3)c(Cl)cnc2[nH]1", "effect on": "binding", "technique": "competition with immobilised ligand", "concentration": "1 µM", "measurement": "remaining binding", "result": "67%"}
